Columns and labels:
Trypanothione reductase = Trypanothione reductase (Trypanosoma brucei brucei, UniProt P39051); experiment: Inhibition of Trypanosoma brucei recombinant Trypanothione reductase assessed as decrease in (T[SH]2) formation using trypanothione disulfide as substrate after 15 mins by colorimetric analysis
[1] = Inhibition of beta-haematin formation by microplate reader analysis relative to hemin; format: physicochemical
Outline: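 Haemin chloride (8 mM stock in DMSO) mixed with serial compound dilutions (0.5-32 mM) in 25% DMSO; formation initiated with 8 M acetate buffer pH 5.0, 18 h at 37 °C. Pellets washed with DMSO, β-haematin dissolved in 0.1 M NaOH, OD 400 nm read versus drug-free controls; BHIA50 expressed as compound equivalents relative to haemin, by linear regression.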

Trypanosoma brucei [2] = experiment: Selectivity index, ratio of IC50 for inhibition of Trypanosoma brucei recombinant Trypanothione reductase to IC50 for trypanocidal activity against bloodstream form of Trypanosoma brucei 221
[3] = Selectivity index, ratio of IC50 for rat L6 cells to IC50 for bloodstream form of Trypanosoma brucei 221; format: toxicity, cell-based; settings: read-out: Ratio IC50
Outline: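 IC50 ratio, L6 over T. brucei. L6 cells seeded at 1×10^4 mL⁻¹ with compound, 6 days at 37 °C, then resazurin, 8 h more, fluorescence read. Log-phase bloodstream T. brucei 221 in modified Iscove's medium at 0.25 × 105 mL⁻¹, compound range in triplicate, 37 °C; resazurin at 48 h, read after 16 h more.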

[4] = Selectivity index, ratio of IC50 for rat L6 cells to IC50 for chloroquine-resistant Plasmodium falciparum K1; format: toxicity, cell-based; settings: read-out: Ratio IC50
Outline: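 IC50 ratio, L6 over P. falciparum K1. L6 cells seeded at 1×10^4 mL⁻¹ with compound, 6 days at 37 °C, resazurin added, fluorescence after 8 h. Parasites in A+ erythrocytes (2.5% haematocrit, 1% parasitaemia) with twofold dilutions, 48 h at 37 °C in low-oxygen gas; growth read by LDH activity at 550 nm.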

L6 = experiment: Cytotoxicity against rat L6 cells assessed as inhibition of cell growth after 6 days by Spectramax fluorescence plate reader analysis; format: cell-based; settings: L6, 144 h
Outline: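 L6 rat skeletal myoblasts seeded at 1×10^4 mL⁻¹ in growth medium containing a range of compound concentrations, incubated 6 days at 37 °C; resazurin added, fluorescence read after a further 8 h. IC50 = concentration inhibiting growth by 50%; mean of triplicate experiments ± SEM.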

Trypanosoma brucei [5] = experiment: Trypanocidal activity against bloodstream form of Trypanosoma brucei 221 assessed as inhibition of parasite growth at pH 7.4 after 48 hrs by Spectramax plate reader analysis; format: functional, organism-based; settings: Trypanosoma brucei, 221, 48 h
Outline: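 Bloodstream-form T. brucei strain 221 grown at 37 °C in modified Iscove's medium; log-phase cells diluted to 0.25 × 10^5 mL⁻¹, exposed to a range of compound concentrations in triplicate at 37 °C. Resazurin added after 48 h, read after a further 16 h. IC50 and IC90 = concentrations inhibiting growth 50% and 90%; mean of triplicate experiments ± SEM.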

Plasmodium falciparum = experiment: Antiplasmodial activity against chloroquine-resistant Plasmodium falciparum K1 infected in human A+ erythrocytes assessed as inhibition of parasite growth after 48 hrs by LDH assay; format: functional, organism-based; settings: K1, 48 h
Outline: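 Ring-stage cultures in human A+ erythrocytes (RPMI 1640, A+ serum, D-glucose), 2.5% haematocrit, 1% parasitaemia; twofold serial dilutions in duplicate, DMSO ≤0.5% final. 48 h at 37 °C under 93% N2/3% O2/4% CO2. Growth read as lactate dehydrogenase activity (APAD, lactate, diaphorase, NBT; 550 nm); % inhibition vs controls; IC50 by linear regression; mean of triplicate experiments.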

Sequence of Trypanothione reductase (P39051 whole entry): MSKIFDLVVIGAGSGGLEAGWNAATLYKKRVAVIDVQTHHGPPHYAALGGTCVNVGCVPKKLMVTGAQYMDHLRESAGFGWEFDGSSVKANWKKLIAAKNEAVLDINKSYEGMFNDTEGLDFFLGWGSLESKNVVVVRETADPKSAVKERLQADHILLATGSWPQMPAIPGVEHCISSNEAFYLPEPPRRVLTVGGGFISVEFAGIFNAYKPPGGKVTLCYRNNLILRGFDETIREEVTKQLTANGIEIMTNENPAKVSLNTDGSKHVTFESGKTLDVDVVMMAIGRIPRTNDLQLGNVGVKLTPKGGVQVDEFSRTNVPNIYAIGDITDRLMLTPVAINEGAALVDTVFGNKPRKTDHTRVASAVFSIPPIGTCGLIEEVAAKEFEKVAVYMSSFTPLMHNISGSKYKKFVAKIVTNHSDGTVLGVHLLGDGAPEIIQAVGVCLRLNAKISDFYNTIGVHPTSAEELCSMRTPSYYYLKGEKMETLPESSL

SMILES	IC50 (Trypanothione reductase) [nM]	IC50 [1] [equiv]	Ratio IC50 (Trypanosoma brucei [2])	selectivity ratio [3]	selectivity ratio [4]	IC50 (L6) [nM]	IC50 (Trypanosoma brucei [5]) [nM]	IC90 (Trypanosoma brucei [5]) [nM]	IC50 (Plasmodium falciparum) [nM]
CC1=CC2Cc3nc4cc(Cl)ccc4c(N)c3C(C1)C2 (centres undefined) [HUPRINE Y]	5000	> 4	8.2						
CC1=CC2Cc3nc4cc(Cl)ccc4c(NCCCCCCCCNc4c5c(nc6ccccc46)CCCC5)c3C(C1)C2 (centres undefined)	870	0.19	6	7.4	2.8	1110	150	290	390
COc1cc2c(cc1OC)CC(CC1CCN(CCCNc3c4c(nc5cc(Cl)ccc35)CC3C=C(C)CC4C3)CC1)C2 (centres undefined)	4880	0.42	29	12		2060	170	350	
